Measured values of several laboratories.
Compare with care: the assays were run in different laboratories.
lecA: PA-I galactophilic lectin (lecA, Pseudomonas aeruginosa, UniProt Q05097)
Oprd1: Delta-type opioid receptor (Oprd1, Mus musculus, UniProt P32300)
CHRM2: Muscarinic acetylcholine receptor M2 (CHRM2, Homo sapiens, UniProt P08172)

| Compound | target | test | conditions | measurement | result |
| --- | --- | --- | --- | --- | --- |
| CC(C)C[C@H](NC(=O)CNC(=O)[C@H](C)NC(=O)c1ccc(S[C@@H]2O[C@H](CO)[C@H](O)[C@H](O)[C@H]2O)cc1)C(=O)N[C@@H](C)C(=O)NC[C@@H]1CCN(c2cc3c(cc2F)c(=O)c(C(=O)O)cn3C2CC2)C1 | lecA | ligand displacement, FP | – | Ki | 11.2 µM |
| CC(=O)NC[C@H](NC(=O)[C@H](CCCNC(=N)N)NC(=O)[C@H](CCCNC(=N)N)NC(=O)[C@H](CC(C)C)NC(=O)[C@H](Cc1ccccc1)NC(=O)CNC(=O)CNC(=O)[C@H](Cc1ccc(O)cc1)NCc1ccccc1)C(=O)N[C@@H](CCCNC(=N)N)C(=O)N1CCC[C@H]1C(=O)N[C@@H](CCCCN)C(N)=O | Oprd1 | ligand displacement, radioligand | cell membranes | Ki | 2.29 µM |
| COc1cc(C(=O)N2CC[C@@H](O)[C@@H](N)C2)cc2nc(-c3cc4ccccc4n3CC3CC3)n(C)c12 | CHRM2 | calcium signal, agonist | – | EC50 | > 15.8 µM |
| Cc1nccc2c1[nH]c1ccccc12 | Amine oxidase [flavin-containing] A (Maoa, Rattus norvegicus, UniProt P21396) | enzyme activity, inhibitor | – | Ki | 0.75 µM |
| CC(C)C[C@H](NC(=O)[C@H](Cc1ccccc1)NC(=O)[C@H](Cc1ccc(O)cc1)NC(=O)CNC(=O)[C@H](CCCCN)NC(=O)[C@H](CO)NC(=O)[C@H](CCC(N)=O)NC(=O)CNC(=O)[C@@H](NC(=O)[C@H](CO)NC(=O)[C@@H]1CCCN1C(=O)[C@H](CO)NC(=O)[C@H](CCC(N)=O)NC(=O)[C@H](Cc1ccc(O)cc1)NC(=O)[C@H](CCC(=O)O)NC(=O)[C@H](C)NC(=O)[C@H](CCCCN)NC(=O)[C@@H](N)Cc1ccccc1)C(C)C)C(=O)N[C@@H](Cc1ccccc1)C(=O)N[C@@H](CCCNC(=N)N)C(=O)N1CCC[C@H]1C(=O)N[C@@H](CCCNC(=N)N)C(=O)N[C@@H](CC(N)=O)C(N)=O | Neuromedin-U receptor 1 (Mus musculus, UniProt O55040) | inositol phosphate, agonist | – | EC50 | 0.000166 µM |
| Cc1cc(O)cc(C)c1C[C@H](N)C(=O)N[C@H](C)C(=O)N[C@@H](Cc1ccccc1)C(=O)N[C@@H](CCCN)C(N)=O | Oprd1 | ligand displacement, radioligand | cell membranes | Ki | 0.06 µM |
| N[C@H](CO)Cc1ccccc1 | Phenylalanine-4-hydroxylase (Pah, Rattus norvegicus, UniProt P04176) | binding, fluorescence | pH 7.5 | Kd | 10600 µM |
| CC[C@H](C)[C@H](NC(=O)[C@H](Cc1ccccc1)NC(=O)[C@H](CC(=O)O)NC(=O)[C@H](CCCNC(=N)N)NC(=O)[C@@H](NC(=O)[C@H](C)NC(=O)[C@H](CC(C)C)NC(=O)[C@H](CC(N)=O)NC(=O)[C@H](CC(=O)O)NC(=O)[C@H](CC(C)C)NC(=O)[C@@H](NC(=O)[C@@H](NC(=O)[C@H](CO)NC(=O)[C@H](CCSC)NC(=O)[C@H](CCC(=O)O)NC(=O)[C@H](CC(=O)O)NC(=O)[C@H](CO)NC(=O)[C@H](Cc1ccccc1)NC(=O)[C@H](CO)NC(=O)CNC(=O)[C@H](CC(=O)O)NC(=O)[C@H](C)NC(=O)[C@@H](N)Cc1c[nH]cn1)[C@@H](C)O)[C@@H](C)CC)[C@@H](C)O)C(=O)N[C@@H](CC(N)=O)C(=O)N[C@@H](Cc1c[nH]c2ccccc12)C(=O)N[C@@H](CC(C)C)C(=O)N[C@H](C(=O)N[C@@H](CCC(N)=O)C(=O)N[C@H](C(=O)N[C@@H](CCCCN)C(=O)N[C@H](C(=O)N[C@H](C(=O)N[C@@H](CC(=O)O)C(=O)O)[C@@H](C)O)[C@@H](C)CC)[C@@H](C)O)[C@@H](C)CC | Gastric inhibitory polypeptide receptor (Mus musculus, UniProt Q0P543) | reporter gene, agonist, luciferase | – | EC50 | > 1 µM |
| CC(C)[C@H](NC(=O)[C@H](CCCCN)NC(=O)[C@@H](NC(=O)[C@@H]1CCCN1C(=O)[C@H](CCCNC(=N)N)NC(=O)CNC(=O)[C@@H](NC(=O)[C@@H](NC(=O)CNC(=O)[C@H](CO)NC(=O)CNC(=O)CCCC[C@@H]1SC[C@@H]2NC(=O)N[C@@H]21)[C@@H](C)O)[C@@H](C)O)[C@@H](C)O)C(=O)N[C@@H](Cc1ccccc1)C(=O)N[C@H](C(=O)N1CCC[C@H]1C(=O)N1CCC[C@H]1C(=O)N[C@@H](Cc1ccccc1)C(=O)N[C@@H](CCCCN)C(=O)N[C@H](C(=O)N[C@@H](CCCCN)C(=O)N[C@@H](CO)C(=O)N[C@@H](Cc1c[nH]cn1)C(=O)N[C@@H](Cc1ccccc1)C(=O)N[C@@H](Cc1c[nH]cn1)C(N)=O)[C@@H](C)O)C(C)C | DMC1 (Homo sapiens, UniProt Q14565) | binding, BLI | – | Kd | 0.0013 µM |
| CC(C)[C@@H](Nc1nc(Cl)nc2c1ncn2[C@H]1[C@H](O)[C@H](O)[C@]2(CN)C[C@H]12)C1CC1 | CHRM2 | ligand displacement, radioligand | – | Ki | > 6.6 µM |
| CC(C)C[C@H](NC(=O)CNC(=O)[C@H](C)NC(=O)c1ccc(S[C@@H]2O[C@H](CO)[C@H](O)[C@H](O)[C@H]2O)cc1)C(=O)N[C@@H](C)C(=O)N1CCN(c2cc3c(cc2F)c(=O)c(C(=O)O)cn3C2CC2)CC1 | lecA | ligand displacement, FP | – | Ki | 12.9 µM |
